Results on 5 molecules are retold here after ChEMBL document CHEMBL4627297, “Comparative reactivity analysis of small-molecule thiol surrogates” (Bioorg Med Chem, 2020).

Broadly, the half-life is how long it takes for the measured level to halve.

A short description of series [1]: Drug reactivity against cysteamine in pH 7.4 PBS buffer assessed as half life at 250 uM measured up to 72 hrs by HPLC-MS/MS analysis. The format is ADME. The note with it: PBS buffer with cysteamine (thiol reactivity). A digest of the protocol:
(§1)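 Fragment (500 µM in PBS pH 7.4 with 10% acetonitrile and 200 µM indoprofen internal standard) was mixed 1:1 with 10 mM thiol surrogate in PBS. Final concentrations were 250 µM fragment, 5 mM thiol, 100 µM indoprofen and 5% acetonitrile, giving pseudo-first-order conditions. HPLC sampling at 0, 1, 2, 4, 8, 12, 24, 48 and 72 h.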

A short description of series [2]: Drug reactivity against N-bezoyl-cysteamine in pH 7.4 PBS buffer assessed as half life at 250 uM measured up to 72 hrs by HPLC analysis. It counts as ADME. The note with it: PBS buffer with N-benzoyl-cysteamine (thiol reactivity). An outline of the steps:
as §1

Series [3] is described as follows: Drug reactivity against cysteine in pH 7.4 PBS buffer assessed as half life at 250 uM measured up to 72 hrs by HPLC-MS/MS analysis. It counts as ADME. The settings on record: PBS buffer with cysteine (thiol reactivity). A digest of the protocol:
as §1

Series [4] in a line: Drug reactivity against N-acetyl-cysteine in pH 7.4 PBS buffer assessed as half life at 250 uM measured up to 72 hrs by HPLC-MS analysis. The format is ADME. The settings on record: PBS buffer with N-acetyl-cysteine (thiol reactivity). An outline of the steps: as §1
The nature of series [5]: Drug reactivity against N-benzoyl-cysteine in pH 7.4 PBS buffer assessed as half life at 250 uM measured up to 72 hrs by HPLC-MS analysis. It counts as ADME. The settings on record: PBS buffer with N-benzoyl-cysteine (thiol reactivity). A digest of the protocol: as §1
The nature of series [6]: Drug reactivity against glutathione in pH 7.4 PBS buffer assessed as half life at 250 uM measured up to 72 hrs by HPLC analysis. The format is ADME. The note with it: PBS buffer with glutathione (thiol reactivity). A digest of the protocol: as §1
A short description of series [7]: Drug reactivity against N-benzoyl-glutathione in pH 7.4 PBS buffer assessed as half life at 250 uM measured up to 72 hrs by HPLC-MS/MS analysis. The format is ADME. The note with it: PBS buffer with N-benzoyl-glutathione (thiol reactivity). An outline of the steps:
as §1

Series [8] in a line: Solubility of the compound in pH 7.4 PBS buffer. It counts as physicochemical. An outline of the steps: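 Solubility was judged by eye as the absence of precipitation during the thiol reactivity incubations. Conditions were 250 µM fragment in PBS pH 7.4 with 5% acetonitrile, over up to 72 h.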

In the case of `FC(F)(F)c1cc(S)cc(C(F)(F)F)c1`, the half-life at 250 µM in series [1] was more than 3000 min; in series [2], more than 3000 min; in series [3], more than 3000 min; in series [4], 33 h; in series [5], more than 3000 min; in series [6] it was 1890 min. In series [7], the half-life at 250 µM is 11.2 h. Besides, in series [8], the solubility entry was “Soluble”.
As for `Fc1cc(C(F)(F)F)cc(C(F)(F)F)c1`, the half-life at 250 µM was more than 3000 min in series [1]; more than 3000 min in series [2]; more than 3000 min in series [3]; more than 50 h in series [4]; more than 3000 min in series [5]; more than 50 h in series [7]. Moreover, in series [8], the solubility result is reported as “Soluble”.
For `FC(F)(F)c1cc(N=C=S)cc(C(F)(F)F)c1`, the half-life at 250 µM in series [1] was less than 1.02 min; in series [2], less than 1.02 min; in series [3], less than 1.02 min; in series [4] it was less than 0.017 h; in series [5] it was 1.02 min; in series [6] it was less than 1.02 min. Further, the half-life at 250 µM in series [7] was less than 0.017 h. Further, the solubility entry in series [8] is “Soluble”.
Regarding `O=C(CBr)c1cc(C(F)(F)F)cc(C(F)(F)F)c1`, the half-life at 250 µM in series [1] was less than 1.02 min; in series [2], less than 1.02 min; in series [3], less than 1.02 min; in series [4], less than 0.017 h; in series [5], less than 1.02 min; in series [6], less than 1.02 min. Further, the half-life at 250 µM in series [7] is less than 0.017 h. Also, the solubility result in series [8] was “Soluble”.
Turning to `C=CC(=O)Oc1cc(C(F)(F)F)cc(C(F)(F)F)c1`, the half-life at 250 µM in series [1] was less than 1.02 min; in series [2], less than 1.02 min; in series [3], less than 1.02 min; in series [4], less than 0.017 h; in series [5], less than 1.02 min; in series [6], less than 1.02 min. In addition, the half-life at 250 µM in series [7] was less than 0.017 h. Besides, in series [8], the solubility result was “Soluble”.
